Screening data: PubChem BioAssay, Johns Hopkins Ion Channel Center
Most compounds without a hit are left out; they make up all but 3.7% or so of the library.
KCNQ1 block: inhibitors of human KCNQ1 potassium channel. P51787. CHO-K1 KCNQ1, FluxOR thallium flux fluorescence; stronger effect = higher value. B-score at 10 µM. actives 1.3% (n = 310,000). AID 2642;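 active = compounds whose thallium flux B-score, printed positive for inhibition, exceeds three library SD while starting fluorescence stays within three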;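 also: channel opened by potassium depolarization with thallium stimulus after 20 min compound exposure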
Target sequence (P51787 whole entry, looked up): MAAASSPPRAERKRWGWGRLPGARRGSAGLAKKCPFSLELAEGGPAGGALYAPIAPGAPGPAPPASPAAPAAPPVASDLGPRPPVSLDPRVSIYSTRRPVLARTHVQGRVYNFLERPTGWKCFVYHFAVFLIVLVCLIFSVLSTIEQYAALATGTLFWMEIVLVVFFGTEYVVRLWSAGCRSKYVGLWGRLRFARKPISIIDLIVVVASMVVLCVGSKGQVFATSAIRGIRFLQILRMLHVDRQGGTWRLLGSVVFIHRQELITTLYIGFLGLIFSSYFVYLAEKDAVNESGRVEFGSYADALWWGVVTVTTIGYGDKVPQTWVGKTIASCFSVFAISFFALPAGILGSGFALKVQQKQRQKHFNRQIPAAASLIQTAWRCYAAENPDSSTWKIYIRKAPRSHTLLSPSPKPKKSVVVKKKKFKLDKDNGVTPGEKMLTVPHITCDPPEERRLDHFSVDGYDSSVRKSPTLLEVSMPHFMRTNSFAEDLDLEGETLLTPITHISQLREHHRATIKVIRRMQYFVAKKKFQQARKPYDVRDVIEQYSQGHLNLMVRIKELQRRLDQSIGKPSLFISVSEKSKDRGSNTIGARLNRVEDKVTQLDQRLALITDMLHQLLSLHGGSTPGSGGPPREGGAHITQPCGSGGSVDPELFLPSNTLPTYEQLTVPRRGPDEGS
KCNK3 inh: human KCNK3 channel inhibition, primary screen; O14649; CHO-KCNK3 thallium flux, FluxOR fluorescence; stronger effect = lower value; B-score at 10 µM; actives 0.84% (n = 340,000);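 active = B-score under library mean minus 4 SD, starting fluorescence ratio at most library mean plus 5 SD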;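 also: more negative B-score means stronger inhibition of thallium flux through KCNK3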
Kir21 block: Kir2.1 (mouse) channel inhibition; actives 0.85% (n = 310,000); AID 1672; HEK293-Kir2.1, FluxOR thallium flux fluorescence; stronger effect = lower value; B-score at 10 µM;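 active = fluorescence ratio B-score at or below minus 3 SD of library scores, with starting-brightness B-score within 2 SD, cut at about -4.2 in these data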;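 also: channel flux triggered by added potassium and thallium sulfate stimulus; B-score of peak minus minimum fluorescence over baseline after thallium stimulus; more negative B-score means stronger Kir2.1 block with less thallium influx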
KCNQ1 act: potentiates or activates the human KCNQ1 potassium channel; CHO-K1 KCNQ1, thallium flux FluxOR fluorescence; stronger effect = higher value; B-score at 10 µM; actives 0.35% (n = 310,000);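 active = fluorescence ratio B-score, a plate-corrected score, at least three library SD, with initial intensity B-score within 5 SD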
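Doses: Single concentration per compound, DMSO matched to controls | Test system: KCNQ1-transfected CHO-K1 cells | Timing: 90 min dye loading and 20 min compound exposure, both at room temperature | Measured by: Kinetic FluxOR thallium fluorescence, 10-s 1-Hz baseline, 110-s post-stimulus read | Medium: Assay buffer with matched DMSO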
hERG protect: shields human hERG channel from block by proarrhythmic agents. activation (rescue from dofetilide block), less the hit threshold, % at 10 µM. actives 0.51% (n = 310,000). AID 1511. Q12809. CHO-hERG, FluxOR thallium flux, dofetilide IC70 present;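 active = activation above the mean of controls blocked by dofetilide plus 5 SD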;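 also: thallium influx through hERG after potassium depolarization seen as dye fluorescence rise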
KCNK9 block: human KCNK9 channel inhibition; Q9NPC2; HEK293 KCNK9, FluxOR thallium flux fluorescence; stronger effect = lower value; B-score at 10 µM; actives 1.2% (n = 310,000); AID 488922;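 active = ratio B-score over 3 SD below the library mean, with starting fluorescence within 5 SD of its mean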;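 also: negative B-score means less thallium flux so channel inhibition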
* = called active by the depositor.

CC(C)(C)NC(=O)/C=C/c1ccc(C(F)(F)F)cc1 was read as KCNQ1 block inactive, KCNK3 inh inactive, Kir21 block 1.9, KCNQ1 act inactive, hERG protect -5 and KCNK9 block inactive.
`O=C(Nc1ncc(Cc2ccccc2)s1)c1cccs1` gave KCNQ1 block inactive, KCNK3 inh inactive, Kir21 block 0.03, KCNQ1 act inactive, hERG protect -7 and KCNK9 block inactive.
Screening CCOc1ccccc1C(=O)Nc1ccccc1O returned KCNQ1 block inactive, KCNK3 inh inactive, Kir21 block 1.4, KCNQ1 act inactive, hERG protect -20 and KCNK9 block -6.7*.
For CC1c2cc3c(cc2CCN1C(=O)c1ccc(Br)cc1)OCCCO3 (configuration not stated) the results were KCNQ1 block inactive, KCNK3 inh inactive, Kir21 block 2.2, KCNQ1 act inactive, hERG protect -17 and KCNK9 block inactive.
For C=CCNC(=O)N1CCc2[nH]c3ccc(F)cc3c2C1 the results were KCNQ1 block inactive, KCNK3 inh inactive, Kir21 block 1.9, KCNQ1 act inactive, hERG protect -4 and KCNK9 block inactive.
Screening CN(c1ccccc1)S(=O)(=O)CS(=O)(=O)N(C)c1ccccc1 returned KCNK3 inh inactive.
CSc1nc(-c2ccccc2)nn1S(=O)(=O)c1ccccc1 was read as KCNQ1 block inactive, KCNK3 inh inactive, Kir21 block 0.91, KCNQ1 act inactive, hERG protect -16 and KCNK9 block inactive.
For O=C(Nc1nc(=O)c2ccccc2s1)c1ccc(F)cc1 the results were KCNQ1 block inactive, KCNK3 inh inactive, Kir21 block 0.82, KCNQ1 act 23*, hERG protect -3 and KCNK9 block inactive.
O=C(CC(=O)c1ccccc1O)c1cccc(F)c1 was read as KCNQ1 block inactive, KCNK3 inh inactive, Kir21 block 0.27, KCNQ1 act 37*, hERG protect 0 and KCNK9 block inactive.
O=c1oc2cc(Oc3ccc(C(F)(F)F)cc3[N+](=O)[O-])ccc2c2c1CCC2 was read as KCNQ1 block inactive, KCNK3 inh inactive, Kir21 block 0.17, KCNQ1 act inactive, hERG protect -7 and KCNK9 block inactive.
`O=C(NC12CC3CC(CC(C3)C1)C2)c1cc([N+](=O)[O-])ccc1N1CCOCC1` gave KCNQ1 block 7*, KCNK3 inh inactive, Kir21 block -0.03, KCNQ1 act inactive, hERG protect -12 and KCNK9 block inactive.
Cc1ccc(-c2nnc(CCC(=O)NCc3csc(C)n3)o2)s1 was read as KCNQ1 block inactive, KCNK3 inh inactive, Kir21 block 0.38, KCNQ1 act inactive, hERG protect -10 and KCNK9 block inactive.
CC(C)N1CCc2c(sc(NC(=O)c3ccc4ccccc4c3)c2C(N)=O)C1 was read as KCNQ1 block inactive, KCNK3 inh inactive, Kir21 block -3.8, KCNQ1 act inactive, hERG protect -24 and KCNK9 block -7.9*.
Screening CCOC(=O)c1ccc(S(=O)(=O)N2CCN(CCc3ccncc3)CC2)cc1 returned KCNK3 inh inactive.
`COc1ccc(C=NNC(=O)c2ccccc2OCc2ccc(F)cc2)c(OC)c1` gave KCNK3 inh -9.9*.
`CN(C)c1oc(-c2ccccc2Cl)nc1C#N` gave KCNQ1 block inactive, KCNK3 inh inactive, Kir21 block -0.94, KCNQ1 act inactive, hERG protect -3 and KCNK9 block inactive.
`O=C(CCCCCCCC(=O)c1ccccc1)c1ccccc1` gave KCNQ1 block 7*, KCNK3 inh inactive, Kir21 block 0.45, KCNQ1 act inactive, hERG protect -6 and KCNK9 block inactive.
For Cc1cc2nc3ccc(=[N+](C)C)cc-3sc2cc1N the results were KCNQ1 block 6*, KCNK3 inh inactive, Kir21 block 2.2, KCNQ1 act inactive, hERG protect -12 and KCNK9 block inactive.
`CC(C)C1CC(CCNCc2ccc(N(C)C)cc2)(c2ccccc2)CCO1` (configuration not stated) gave KCNQ1 block inactive, KCNK3 inh inactive, Kir21 block -2.4, KCNQ1 act inactive, hERG protect -7 and KCNK9 block inactive.
CC(=O)c1ccc(OCC(O)COc2ccc(C(C)=O)cc2)cc1 was read as KCNQ1 block inactive, KCNK3 inh inactive, Kir21 block 2.9, KCNQ1 act inactive, hERG protect 4.9* and KCNK9 block inactive.
`O=C(NN=C1c2ccccc2-c2ccccc21)c1cccc(Br)c1` gave KCNQ1 block inactive, KCNK3 inh inactive, Kir21 block -0.36, KCNQ1 act 18*, hERG protect 46* and KCNK9 block inactive.
COc1ccc(S(=O)(=O)NCCSCc2ccco2)cc1Cl was read as KCNQ1 block inactive, KCNK3 inh inactive, Kir21 block -6.3*, KCNQ1 act inactive, hERG protect -7 and KCNK9 block inactive.
For CC1CCCN(c2ccc([N+](=O)[O-])cc2C(=O)c2ccccc2)C1 (configuration not stated) the results were KCNQ1 block 6*, KCNK3 inh inactive, Kir21 block -2.6, KCNQ1 act inactive, hERG protect -15 and KCNK9 block inactive.
`NNC(=O)COc1ccc(C(F)(F)F)cc1` gave KCNQ1 block inactive, KCNK3 inh inactive, Kir21 block -0.01, KCNQ1 act inactive, hERG protect -4 and KCNK9 block inactive.
Screening CC(C)(C)c1ccc(CN2C3=NCCCN3c3ccccc32)cc1 returned KCNQ1 block 11*, KCNK3 inh inactive, Kir21 block -3.9, KCNQ1 act inactive, hERG protect -23 and KCNK9 block inactive.
Screening O=C1CCC(c2ccc(-n3ccnc3)cc2)=NN1 returned KCNQ1 block inactive, KCNK3 inh inactive, Kir21 block -0.73, KCNQ1 act 33*, hERG protect -6 and KCNK9 block inactive.
Screening Cc1cc(Nc2ccccc2)nn1C(=O)c1ccc(Cl)cc1 returned KCNQ1 block inactive, KCNK3 inh inactive, Kir21 block -0.63, KCNQ1 act inactive, hERG protect -5 and KCNK9 block -7.7*.
`Cc1nc(N2CCN(C(=O)c3ccco3)CC2)c2c3c(sc2n1)CCCC3` gave KCNQ1 block inactive, KCNK3 inh inactive, Kir21 block -1.4, KCNQ1 act inactive, hERG protect -15 and KCNK9 block inactive.
Screening C/C(CCc1oc2c(Br)cc(Br)cc2c1-c1ccc(C)o1)=N\O returned KCNQ1 block inactive, KCNK3 inh inactive, Kir21 block 1.3, KCNQ1 act 15*, hERG protect -11 and KCNK9 block inactive.
